According to ChEMBL document CHEMBL1128463, “Design, synthesis, and antiviral activity of certain 2,5,6-trihalo-1-(beta-D-ribofuranosyl)benzimidazoles” (J Med Chem, 1995):

Tests used:
KB = test: Compound was evaluated for the inhibition of KB cell growth determined in quadruplicate assay; format: functional, cell-based; conditions: Homo sapiens
How it was run: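 KB cells at 3000–5000/well, compound added in quadruplicate at six to eight concentrations, 48 h at 37 °C (about two population doublings). Cells fixed with ethanol, stained with crystal violet, eluted dye read at 570 nm. IC50 from regression of percent inhibition on log concentration.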

Human betaherpesvirus 5 [1] = test: Compound was evaluated for the antiviral activity against HCMV determined by using Plaque assay; format: functional, organism-based
How it was run: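 Towne strain HCMV (plaque-purified P0) on HFF monolayers, about 100 PFU/cm², 2 h adsorption at 37 °C. Compounds added in growth medium, four to eight concentrations, duplicate wells. Incubated 7–10 days at 37 °C, then crystal violet stain and microscopic plaque count. Percent plaque reduction versus no-drug wells, regressed on log concentration to give IC50.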

HFF = test: Compound was evaluated for the visual cytotoxicity scored on HFF cells at time of HCMV plaque enumeration; format: functional, cell-based; conditions: Homo sapiens
How it was run: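 Stationary HFF cells not affected by virus in the HCMV plaque assay, inspected microscopically for cytotoxicity when plaques were counted (after 7–10 days at 37 °C). Reported as IC50.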

Human alphaherpesvirus 1 = test: Compound was evaluated for the antiviral activity against HSV-1 determined by using ELISA method; format: functional, organism-based
How it was run: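 HSV-1 (KOS strain in most experiments) at 100 PFU/well on BSC-1 cells (10 000/well), drug in quadruplicate, 3–5 days at 37 °C. Wells blocked, probed with HRP-conjugated rabbit anti-HSV-1 antibody, developed with tetramethylbenzidine and read at 450 and 570 nm. Percent absorbance reduction versus virus-only wells; IC50 from regression on log concentration.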

Human betaherpesvirus 5 [2] = test: Compound was evaluated for the antiviral activity against HCMV determined by using Yield reduction assay; format: functional
How it was run: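 HFF cells at 12 500 cells/well, infected with Towne HCMV at MOI 0.5–1 PFU/cell. Compounds added after adsorption, 1:3 serial dilutions spanning about 1000-fold (e.g. 100–0.14 μM), in duplicate. 7 days at 37 °C, one freeze-thaw, then progeny titred by plaque count on fresh HFF plates. Reported as IC90.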

Row | Structure (SMILES) | IC50 (KB) [µM] | IC50 (Human betaherpesvirus 5 [1]) [µM] | IC50 (HFF) [µM] | IC50 (Human alphaherpesvirus 1) [µM] | IC90 (Human betaherpesvirus 5 [2]) [µM]
1 | Clc1cc2nc(Br)[nH]c2cc1Cl | 56 | 12 | 21 | – | –
2 | Clc1nc2cc(Cl)c(Cl)cc2[nH]1 | 19 | 6.4 | 24 | 51 | –
3 | OC[C@H]1O[C@H](n2c(Br)nc3cc(Cl)c(Cl)cc32)[C@@H](O)[C@H]1O | > 100 | 0.7 | 118 | 130 | 0.2
4 | CC(=O)OC[C@H]1O[C@@H](n2c(Br)nc3cc(Cl)c(Cl)cc32)[C@H](OC(C)=O)[C@@H]1OC(C)=O | 25 | 1.5 | 100 | > 100 | 0.2
5 | CC(=O)OC[C@H]1O[C@@H](n2c(Cl)nc3cc(Cl)c(Cl)cc32)[C@H](OC(C)=O)[C@@H]1OC(C)=O | > 100 | 2 | 100 | – | 0.2
6 | OC[C@H]1O[C@@H](n2c(Cl)nc3cc(Cl)c(Cl)cc32)[C@H](O)[C@@H]1O | 210 | 2.9 | 238 | 102 | 1.4
7 | Nc1nc2cc(Cl)c(Cl)cc2n1C1O[C@H](CO)[C@@H](O)[C@H]1O (some centres not stated) | 40 | 40 | 32 | 50 | 8
8 | OC[C@H]1OC(n2c(I)nc3cc(Cl)c(Cl)cc32)[C@H](O)[C@@H]1O (some centres not stated) | 23 | 30 | 118 | 21 | 26
9 | OC[C@H]1OC(n2c(O)nc3cc(Cl)c(Cl)cc32)[C@H](O)[C@@H]1O (some centres not stated) | – | > 100 | 100 | – | –
10 | O=[N+]([O-])c1c(Cl)c(Cl)cc2c1nc(O)n2C1O[C@H](CO)[C@@H](O)[C@H]1O (some centres not stated) | – | > 100 | 100 | > 100 | –
11 | Nc1nc2cc(Cl)c(Cl)cc2[nH]1 | > 100 | 100 | 100 | > 100 | –
12 | OC[C@H]1O[C@@H](n2cnc3cc(Cl)c(Cl)cc32)[C@H](O)[C@@H]1O [DICHLORORIBOBENZIMIDAZOLE] | 36 | – | 24 | – | 19
13 | O=C(O)P(=O)(O)O [FOSCARNET SODIUM] | – | – | > 100 | – | –
14 | Nc1nc2c(ncn2COC(CO)CO)c(=O)[nH]1 [GANCICLOVIR] | > 100 | – | > 100 | – | 1.6
